Data as given in ChEMBL document CHEMBL3352173, “Optimization of pyrrolamide topoisomerase II inhibitors toward identification of an antibacterial clinical candidate (AZD5099)” (J Med Chem, 2014).
≈ marks a conversion by molar mass, not a printed value.

Tests used:
Haemophilus influenzae = assay: Antimicrobial activity against Haemophilus influenzae by broth microdilution/CLSI method; assay type: functional; conditions: Haemophilus influenzae; read-out: MIC
DNA gyrase subunit B = DNA gyrase subunit B (Staphylococcus aureus, UniProt P0A0K8); assay: Inhibition of ATPase activity of Staphylococcus aureus GyrB
Sequence of DNA gyrase subunit B (P0A0K8 whole entry): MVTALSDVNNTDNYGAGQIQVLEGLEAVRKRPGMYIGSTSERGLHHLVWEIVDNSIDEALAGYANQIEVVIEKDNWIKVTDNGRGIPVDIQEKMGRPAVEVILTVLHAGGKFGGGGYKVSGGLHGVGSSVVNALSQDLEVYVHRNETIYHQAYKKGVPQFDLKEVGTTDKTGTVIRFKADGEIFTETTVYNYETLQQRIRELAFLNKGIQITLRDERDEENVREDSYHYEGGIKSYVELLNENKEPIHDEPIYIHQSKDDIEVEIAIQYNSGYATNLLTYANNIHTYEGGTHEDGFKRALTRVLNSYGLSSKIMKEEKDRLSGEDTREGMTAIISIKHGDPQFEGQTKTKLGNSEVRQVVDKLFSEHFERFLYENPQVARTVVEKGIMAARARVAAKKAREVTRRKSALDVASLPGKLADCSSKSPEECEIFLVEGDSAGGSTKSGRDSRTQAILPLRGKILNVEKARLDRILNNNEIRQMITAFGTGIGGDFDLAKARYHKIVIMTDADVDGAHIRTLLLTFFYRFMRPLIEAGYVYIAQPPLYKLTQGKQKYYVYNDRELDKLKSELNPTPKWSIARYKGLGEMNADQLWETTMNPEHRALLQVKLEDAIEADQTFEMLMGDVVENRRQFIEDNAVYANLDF
Summary of the method: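 IC50 was determined against S. aureus GyrB in the routine screening assay. The enzyme concentration limits resolution below 10 nM.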

Streptococcus pneumoniae = assay: Antibacterial activity against Streptococcus pneumoniae by broth microdilution/CLSI method; assay type: functional; conditions: Streptococcus pneumoniae; read-out: MIC
Streptococcus pyogenes = assay: Antimicrobial activity against Streptococcus pyogenes by broth microdilution/CLSI method; assay type: functional
Staphylococcus aureus [1] = assay: Antimicrobial activity against methicillin-sensitive Staphylococcus aureus by broth microdilution/CLSI method; assay type: functional; conditions: Staphylococcus aureus; read-out: MIC
Staphylococcus aureus [2] = assay: Antimicrobial activity against methicillin, quinolone-resistant Staphylococcus aureus by broth microdilution/CLSI method; assay type: functional; conditions: Staphylococcus aureus; read-out: MIC
Moraxella catarrhalis = assay: Antimicrobial activity against Moraxella catarrhalis by broth microdilution/CLSI method; assay type: functional; conditions: Moraxella catarrhalis; read-out: MIC
Escherichia coli [3] = assay: Antimicrobial activity against wild-type Escherichia coli Eco523 by broth microdilution/CLSI method; assay type: functional; conditions: Escherichia coli, Eco523; read-out: MIC
Escherichia coli [4] = assay: Antimicrobial activity against Escherichia coli tolC- by broth microdilution/CLSI method; assay type: functional; conditions: Escherichia coli; read-out: MIC
[5] = Octanol-phosphate buffer distribution coefficient, log D of the compound at pH 7.4 by shake flask method; assay type: physicochemical
[6] = Percentage unbound in human plasma; assay type: ADME, cell-free
[7] = Solubility of the compound; assay type: physicochemical
[8] = Ratio of MIC for methicillin, quinolone-resistant Staphylococcus aureus to fraction unbound in human plasma; assay type: ADME

Row | Compound | MIC (Haemophilus influenzae) [µg/mL] | IC50 (DNA gyrase subunit B) [µM] | MIC (Streptococcus pneumoniae) [µg/mL] | MIC (Streptococcus pyogenes) [µg/mL] | MIC (Staphylococcus aureus [1]) [µg/mL] | MIC (Staphylococcus aureus [2]) [µg/mL] | MIC (Moraxella catarrhalis) [µg/mL] | MIC (Escherichia coli [3]) [µg/mL] | MIC (Escherichia coli [4]) [µg/mL] | logD [5] | fraction unbound [6] | solubility [7] [µM] | Ratio [8]
1 | CO[C@H]1CO[C@@]2(CN(c3ncc(C(=O)O)s3)CC[C@H]2NC(=O)c2[nH]c(C)c(Cl)c2Cl)OC1 (relative stereo) | 2 (≈ 3.96 µM) | < 0.01 | 0.063 (≈ 0.125 µM) | 0.063 (≈ 0.125 µM) | 4 (≈ 7.91 µM) | 8 (≈ 15.8 µM) | 1 (≈ 1.98 µM) | > 64 | 1 (≈ 1.98 µM) | 0.15 | 0.053 | > 1000 | –
2 | CO[C@H]1CN(c2nc(CO)c(C(=O)O)s2)CC[C@H]1NC(=O)c1[nH]c(C)c(Cl)c1Cl (racemic) | 8 (≈ 17.3 µM) | < 0.01 | 2 (≈ 4.32 µM) | – | > 8 | – | 1 (≈ 2.16 µM) | > 8 | 1 (≈ 2.16 µM) | -0.27 | 0.029 | – | 17
3 | Cc1[nH]c(C(=O)N[C@@H]2CCN(c3ncc(C(=O)O)s3)CC23OCCCO3)c(Cl)c1Cl | 1 (≈ 2.1 µM) | < 0.01 | 0.063 (≈ 0.133 µM) | 0.063 (≈ 0.133 µM) | 2 (≈ 4.21 µM) | 4 (≈ 8.41 µM) | 0.13 (≈ 0.273 µM) | > 64 | 1 (≈ 2.1 µM) | 0.4 | 0.03 | > 1000 | –
4 | CO[C@H]1CN(c2nc(C(=O)O)c(C(N)=O)s2)CC[C@H]1NC(=O)c1[nH]c(C)c(Cl)c1Cl (racemic) | > 8 | < 0.01 | 1 (≈ 2.1 µM) | – | > 8 | – | 2 (≈ 4.2 µM) | > 8 | 1 (≈ 2.1 µM) | -0.63 | 0.005 | – | 160
5 | Cc1[nH]c(C(=O)N[C@@H]2CCN(c3ncc(C(=O)O)s3)CC23OCCO3)c(Cl)c1Cl | 32 (≈ 69.4 µM) | 0.015 | 2 (≈ 4.34 µM) | 2 (≈ 4.34 µM) | 32 (≈ 69.4 µM) | 64 (≈ 139 µM) | 1 (≈ 2.17 µM) | > 64 | 1 (≈ 2.17 µM) | -0.39 | 0.075 | > 1000 | –
6 | Cc1[nH]c(C(=O)N[C@@H]2CCN(c3ncc(C(=O)O)s3)C[C@@H]2S(C)(=O)=O)c(Cl)c1Cl (racemic) | > 8 | < 0.01 | > 8 | 8 (≈ 16.6 µM) | > 8 | – | > 8 | > 8 | > 8 | -1.1 | 0.13 | > 1000 | –
7 | Cc1[nH]c(C(=O)N[C@@H]2CCN(c3ncc(C(=O)O)s3)C[C@@H]2N=[N+]=[N-])c(Cl)c1Cl (racemic) | < 0.063 | < 0.01 | < 0.063 | < 0.063 | 0.13 (≈ 0.293 µM) | 0.25 (≈ 0.563 µM) | < 0.063 | 32 (≈ 72 µM) | < 0.063 | 0.53 | 0.038 | > 1000 | –
8 | C=C1COC2(CN(c3ncc(C(=O)O)s3)CC[C@H]2NC(=O)c2[nH]c(C)c(Cl)c2Cl)OC1 | 2 (≈ 4.1 µM) | < 0.01 | < 0.063 | < 0.063 | 1 (≈ 2.05 µM) | 2 (≈ 4.1 µM) | < 0.063 | > 64 | 0.5 (≈ 1.03 µM) | 0.82 | 0.006 | > 1000 | –
9 | COC1(OC)CN(c2ncc(C(=O)O)s2)CC[C@H]1NC(=O)c1[nH]c(C)c(Cl)c1Cl | 1 (≈ 2.16 µM) | 0.014 | 0.13 (≈ 0.281 µM) | 0.25 (≈ 0.54 µM) | 2 (≈ 4.32 µM) | 2 (≈ 4.32 µM) | 0.5 (≈ 1.08 µM) | > 64 | 0.5 (≈ 1.08 µM) | 0.24 | 0.018 | > 1000 | –
10 | CO[C@H]1CN(c2nc(-c3ccn[nH]3)c(C(=O)O)s2)CC[C@H]1NC(=O)c1[nH]c(C)c(Cl)c1Cl | 0.5 (≈ 1 µM) | < 0.01 | < 0.06 | < 0.06 | 0.5 (≈ 1 µM) | 0.17 (≈ 0.34 µM) | < 0.06 | 64 (≈ 128 µM) | 0.18 (≈ 0.36 µM) | 1.7 | – | 740 (≈ 370 µg/mL) | –
11 | CO[C@H]1CN(c2nc(C(=O)N3CCOCC3)c(C(=O)O)s2)CC[C@H]1NC(=O)c1[nH]c(C)c(Cl)c1Cl (racemic) | 8 (≈ 14.6 µM) | < 0.01 | 2 (≈ 3.66 µM) | – | 8 (≈ 14.6 µM) | > 8 | 2 (≈ 3.66 µM) | > 8 | 4 (≈ 7.32 µM) | -0.99 | 0.14 | 200 (≈ 109 µg/mL) | > 57
12 | C=CCO[C@H]1CN(c2ncc(C(=O)O)s2)CC[C@H]1NC(=O)c1[nH]c(C)c(Cl)c1Cl (racemic) | 0.5 (≈ 1.09 µM) | < 0.01 | < 0.063 | < 0.063 | 0.5 (≈ 1.09 µM) | 1 (≈ 2.18 µM) | < 0.063 | > 8 | 0.13 (≈ 0.283 µM) | – | – | – | –
13 | Cc1[nH]c(C(=O)N[C@@H]2CCN(c3ncc(C(=O)O)s3)CC23OCC2(CC2)CO3)c(Cl)c1Cl | 0.13 (≈ 0.259 µM) | < 0.01 | < 0.063 | < 0.063 | 0.5 (≈ 0.997 µM) | 0.5 (≈ 0.997 µM) | < 0.063 | > 64 | 1 (≈ 1.99 µM) | 0.88 | 0.012 | > 1000 | –
14 | CO[C@H]1CO[C@]2(CN(c3ncc(C(=O)O)s3)CC[C@H]2NC(=O)c2[nH]c(C)c(Cl)c2Cl)OC1 (relative stereo) | 1 (≈ 1.98 µM) | < 0.01 | 0.063 (≈ 0.125 µM) | 0.063 (≈ 0.125 µM) | 4 (≈ 7.91 µM) | 4 (≈ 7.91 µM) | 0.13 (≈ 0.257 µM) | > 64 | 1 (≈ 1.98 µM) | -0.18 | 0.053 | > 1000 | –
15 | C#CCO[C@H]1CN(c2ncc(C(=O)O)s2)CC[C@H]1NC(=O)c1[nH]c(C)c(Cl)c1Cl | 0.13 (≈ 0.284 µM) | < 0.01 | 0.016 (≈ 0.035 µM) | 0.016 (≈ 0.035 µM) | 0.25 (≈ 0.547 µM) | 0.25 (≈ 0.547 µM) | 0.016 (≈ 0.035 µM) | > 8 | 0.13 (≈ 0.284 µM) | 0.44 | 0.03 | > 1000 | –
16 | CS[C@H]1CN(c2ncc(C(=O)O)s2)CC[C@H]1NC(=O)c1[nH]c(C)c(Cl)c1Cl (racemic) | 0.13 (≈ 0.289 µM) | < 0.01 | 0.016 (≈ 0.0356 µM) | 0.016 (≈ 0.0356 µM) | 0.13 (≈ 0.289 µM) | 0.25 (≈ 0.556 µM) | < 0.008 | > 8 | 0.25 (≈ 0.556 µM) | 0.72 | 0.015 | > 1000 | –
17 | CNC(=O)c1sc(N2CC[C@@H](NC(=O)c3[nH]c(C)c(Cl)c3Cl)[C@@H](OC)C2)nc1C(=O)O | – | < 0.01 | > 32 | – | – | 2 (≈ 4.08 µM) | – | > 64 | 2 (≈ 4.08 µM) | – | < 0.01 | > 1000 | > 200
18 | Cc1[nH]c(C(=O)N[C@@H]2CCN(c3ncc(C(=O)O)s3)CC23OCC(C)(C)CO3)c(Cl)c1Cl | 0.25 (≈ 0.497 µM) | < 0.01 | < 0.063 | < 0.063 | 0.5 (≈ 0.993 µM) | 0.5 (≈ 0.993 µM) | < 0.063 | > 64 | 1 (≈ 1.99 µM) | 1.07 | 0.02 | > 1000 | –
